According to PMC3990230 (Journal of medicinal chemistry, 2010):

Experiments:
recombinant IKKβ = target: T1, recombinant IKKβ (Homo sapiens, UniProt O14920); assay: In vitro IKK assay: 32P incorporation into GST-IκB; assay type: biochemical; conditions: 30 min at 30°C
T1 sequence (O14920 1-756): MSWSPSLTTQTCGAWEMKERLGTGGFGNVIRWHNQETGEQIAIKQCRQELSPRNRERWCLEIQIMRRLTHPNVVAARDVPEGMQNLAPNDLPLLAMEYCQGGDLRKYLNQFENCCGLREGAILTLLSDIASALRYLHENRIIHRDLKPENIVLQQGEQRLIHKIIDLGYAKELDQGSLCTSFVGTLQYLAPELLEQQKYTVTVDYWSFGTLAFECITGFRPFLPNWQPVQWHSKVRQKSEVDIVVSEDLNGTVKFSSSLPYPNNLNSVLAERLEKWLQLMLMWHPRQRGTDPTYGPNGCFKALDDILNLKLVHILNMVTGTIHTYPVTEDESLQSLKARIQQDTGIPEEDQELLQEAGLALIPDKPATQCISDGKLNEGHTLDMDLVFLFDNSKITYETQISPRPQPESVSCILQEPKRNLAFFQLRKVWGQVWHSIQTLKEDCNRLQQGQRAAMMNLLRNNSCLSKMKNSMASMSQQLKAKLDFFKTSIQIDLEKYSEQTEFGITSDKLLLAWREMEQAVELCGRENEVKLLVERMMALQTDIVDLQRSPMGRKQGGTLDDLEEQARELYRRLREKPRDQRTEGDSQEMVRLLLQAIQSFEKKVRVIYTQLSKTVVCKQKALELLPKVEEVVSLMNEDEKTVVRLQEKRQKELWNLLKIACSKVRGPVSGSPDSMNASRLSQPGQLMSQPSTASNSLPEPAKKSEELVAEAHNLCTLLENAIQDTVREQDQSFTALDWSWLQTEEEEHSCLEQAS
Procedure, shortened: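 Activated recombinant IKKβ (40 ng) in MOPS buffer (pH 7.0) preincubated with test compound for 30 min at room temperature. Mg-ATP mix (100 μM ATP), purified GST-IκBα (5 μg) and [γ-32P]ATP (0.5 μCi) added, then 30 min at 30°C. Reaction stopped by boiling in SDS sample buffer. Samples run on 12.5% SDS-PAGE with Coomassie staining. Read by autoradiography and scintillation counting of excised bands. Controls lacked enzyme or compound.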

IKK = assay type: cell-based, Human; conditions: A549 cells, TNFα induced, Western blot
Procedure, shortened: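 A549 cells were pretreated with test compound at varying concentrations (4 hr), then stimulated with TNFα. Phosphorylation read-out: lysates taken at 7 min, probed anti-pS32-IκB, stripped and re-probed for total IκB. Stability read-out: TNFα 10 ng/ml for 20 min, total IκB only. NP-40 lysis (pH 7.4, phosphatase/protease inhibitors), 12.5% SDS-PAGE, nitrocellulose, 5% milk/TBS-T block, primary antibody ≥2 hr.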

A549 cells = assay: Clonogenic assay; assay type: cell-based, Human; conditions: 9 day incubation
Procedure, shortened: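 A549 cells seeded at 200 cells/well and incubated overnight, then exposed to test compound or DMSO vehicle. Medium and compound replaced every 3 days, for 9 days in total. Cells fixed in 10% TCA for 30 min at 4°C, water-washed, SRB-stained and rinsed with 1% acetic acid. Plates scanned, colonies counted and normalized to DMSO control.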

NF-κB = NF-κB translocation assay; assay type: cell-based, Human; conditions: A549 cells, TNFα induced

| Molecule | effect on IKKβ catalyzed incorporation of 32P into GST-IκB (in words) (recombinant IKKβ) | block of IκB phosphorylation and degradation (in words) (IKK) | concentration with detectable inhibition of colony forming activity (A549 cells) [µM] | fold greater potency than curcumin in blocking nuclear localization of NF-κB (NF-κB) |
| --- | --- | --- | --- | --- |
| 5-hydroxy-1, 7-bis(4-hydroxy-3-methoxyphenyl)hepta-1, 4, 6-trien-3-one [Curcumin, reference compound] | no obvious effect | block IκB phosphorylation and degradation when high concentrations were used | 4 | – |
| COc1cc(C=C(C(=O)/C=C/c2ccc(OC)c(OC)c2)C(=O)/C=C/c2ccc(OC)c(OC)c2)ccc1O [Compound 17, (1E,6E)-1,7-bis(3,4-dimethoxyphenyl)-4-(4-hydroxy-3-methoxybenzylidene)hepta-1,6-diene-3,5-dione] | dose-dependent inhibition of IKKβ | potently block the IκB phosphorylation and degradation in a lower concentration | – | more than 10 fold |
| COc1ccc(/C=C/C(=O)C(=Cc2ccc(F)cc2)C(=O)/C=C/c2ccc(OC)c(OC)c2)cc1OC [Compound 21, (1E,6E)-1,7-bis(3,4-dimethoxyphenyl)-4-(4-fluorobenzylidene)hepta-1,6-diene-3,5-dione] | dose-dependent inhibition of IKKβ | potently block the IκB phosphorylation and degradation in a lower concentration | – | more than 10 fold |
| COc1cc(/C=C/C(=O)C(=Cc2cccc(OC)c2OC)C(=O)/C=C/c2ccc(O)c(OC)c2)ccc1O [Compound 35, (1E,6E)-4-(2,3-dimethoxybenzylidene)-1,7-bis(4-hydroxy-3-methoxyphenyl)hepta-1,6-diene-3,5-dione] | dose-dependent inhibition of IKKβ | potently block the IκB phosphorylation and degradation in a lower concentration | – | – |
